Results published in ChEMBL document CHEMBL1142957, “Total structure and inhibition of tumor cell proliferation of laxaphycins” (J Med Chem, 2007).
The source made the active and inactive calls. The calls are words filed in the database; no cut-off is given here.

Experiments:
[1] = Cytotoxicity against vinblastine-resistant CEM/VLB100 cells after 72 hrs; format: cell-based; details: Homo sapiens, CEM/VLB100, 72 h
In short: (§1)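 Leukemic lymphoblasts (parent CCRF-CEM, Pgp-overexpressing CEM/VLB100, topo II-altered CEM/VM-1) grown in RPMI 1640 with 10% FCS and antibiotics, 37 °C, 5% CO2. Serial dilutions in medium added to 2 × 10⁵ cells/mL for 3 days, medium not renewed. Survivors counted on a Coulter counter. Triplicate, averaged.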

[2] = system: CCRF-CEM; assay: Ratio of IC50 for teniposide-resistant CEM/VM1 cells over IC50 for drug-sensitive CCRF-CEM cells; format: functional, Homo sapiens
[3] = system: CCRF-CEM; assay: Ratio of IC50 for vinblastine-resistant CEM/VLB100 cells over IC50 for drug-sensitive CCRF-CEM cells; format: functional, Homo sapiens
[4] = system: CCRF-CEM; assay: Cytotoxicity against drug-sensitive CCRF-CEM cells after 72 hrs; format: cell-based; details: Homo sapiens; in short: as §1
[5] = Cytotoxicity against teniposide-resistant CEM/VM1 cells after 72 hrs; format: cell-based; details: Homo sapiens, CEM-VM1, 72 h; in short: as §1
[6] = system: DLD-1; assay: Antiproliferative activity against human DLD1 cells at 5 uM after 48 hrs by RRT assay; format: functional, cell-based
In short: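 Adherent lines in supplemented Glutamax MEM, 37 °C, 5% CO2. Seeded 5 × 10³ cells/well, adhered 16 h, then treated 48 h continuously, alone or in combination, in 0.5% DMSO (solvent control). Resazurin 25 µg/mL in MEM added, 1 h at 37 °C, fluorescence 530/590 nm. Survival = % of control after blank subtraction; IC50 from concentration–survival curve. Two independent assays in triplicate.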

[7] = system: CCRF-CEM; assay: Antiproliferative activity against CCRF-CEM cells at 20 uM after 72 hrs; format: functional, cell-based; details: Homo sapiens; in short: as §1

SMILES | IC50 [1] | Ratio IC50 [2] | Ratio IC50 [3] | IC50 [4] | IC50 [5] | Activity [6] | Activity [7]
CCCCCCC[C@@H]1CC(=O)N[C@@H](C(C)C)C(=O)N[C@H]([C@@H](O)C(C)C)C(=O)N[C@@H](C)C(=O)N[C@H](CC(C)C)C(=O)N[C@@H](CCC(N)=O)C(=O)N(C)[C@@H]([C@@H](C)CC)C(=O)N[C@H]([C@@H](O)C(N)=O)C(=O)N[C@@H]([C@@H](C)O)C(=O)N2CCC[C@H]2C(=O)N[C@H](CC(C)C)C(=O)N[C@@H]([C@@H](C)O)C(=O)N1 [LAXAPHYCIN B2] | 3.33 µM | 1 | 0.8 | 4.15 µM | 4.14 µM | – | –
C/C=C1/NC(=O)[C@H](CCO)NC(=O)C[C@@H](CCCCC)NC(=O)CNC(=O)[C@H](CC(C)C)NC(=O)[C@@H]([C@@H](C)CC)NC(=O)[C@H]([C@@H](C)CC)NC(=O)[C@@H](CC(C)C)NC(=O)[C@@H](Cc2ccccc2)NC(=O)[C@H](CCO)NC(=O)[C@@H]2C[C@@H](O)CN2C1=O [LAXAPHYCIN A] | > 20 µM | – | – | > 20 µM | > 20 µM | inactive | inactive
COc1cccc2c1C(=O)c1c(O)c3c(c(O)c1C2=O)C[C@@](O)(C(=O)CO)C[C@@H]3O[C@H]1C[C@H](N)[C@H](O)[C@H](C)O1 [DOXORUBICIN] | 3.71 µM | 9 | 62 | 0.06 µM | 0.55 µM | – | –
